Data on 15 molecules can be found in ChEMBL document CHEMBL3259535, “Synthesis, cytotoxic study and docking based multidrug resistance modulator potential analysis of 2-(9-oxoacridin-10(9H)-yl)-N-phenyl acetamides” (Eur J Med Chem, 2014).

Format in all cases: functional, cell-based
For test [1], the system named is A549. Description: Antiproliferative activity against human A549 cells after 3 days by MTT assay. The conditions noted are these: A549, 72 h. The gist of the method: (§1)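 Stock cells grown to confluence in DMEM with 10% inactivated FBS, penicillin, streptomycin and amphotericin B at 37 °C, 5% CO₂, then detached with trypsin-EDTA-glucose. About 10,000 cells per well were seeded; after 24 h, drug was added at five dose levels for 72 h. MTT was added for 3 h, formazan dissolved in propanol and read at 540 nm. IC50 was taken from dose-response curves, triplicate, mean ± SEM.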
(Formazan colour is commonly taken as a measure of viable cells.)

Test [2] has as its system MCF7. The test is described as follows: Antiproliferative activity against human MCF7 cells after 3 days by MTT assay. The conditions noted are these: MCF7, 72 h. Put shortly:
as §1

Test [3] has as its system HeLa. Description: Antiproliferative activity against human HeLa cells after 3 days by MTT assay. The conditions noted are these: 72 h. The gist of the method: as §1

Consider `COc1ccc(NC(=O)Cn2c3ccccc3c(=O)c3ccccc32)cc1`, for which the IC50 (commonly the concentration at which inhibition is half-maximal) in test [1] was determined as 16.7 µM; in test [2], 15 µM; in test [3], 19.6 µM.

As for `O=C(Cn1c2ccccc2c(=O)c2ccccc21)Nc1ccc(C(F)(F)F)cc1`, the IC50 stood at 20.5 µM in test [1], 26.4 µM in test [2] and 23.2 µM in test [3].

As for `O=C(Cn1c2ccccc2c(=O)c2ccccc21)Nc1cccc(C(F)(F)F)c1`, the IC50 worked out at 38.2 µM in test [1], 35.1 µM in test [2] and 34.9 µM in test [3].

As for `O=C(Cn1c2ccccc2c(=O)c2ccccc21)Nc1ccccc1C(=O)O`, the IC50 was 7.39 µM in test [1], 6.07 µM in test [2] and 8.8 µM in test [3].

Turning to `O=C(Cn1c2ccccc2c(=O)c2ccccc21)Nc1ccc([N+](=O)[O-])cc1`, the values for the IC50 in test [1], in test [2] and in test [3] were 19.7 µM, 14 µM and 17.2 µM, respectively.

Turning to `Cc1ccc(NC(=O)Cn2c3ccccc3c(=O)c3ccccc32)cc1`, the IC50 in test [1] was found to be 20.2 µM; in test [2], 20.1 µM; in test [3], 21.9 µM.

As for `O=C(Cn1c2ccccc2c(=O)c2ccccc21)Nc1ccc(O)cc1`, the IC50 is 17.4 µM in test [1], 15.6 µM in test [2] and 22 µM in test [3].

As to `O=C(Cn1c2ccccc2c(=O)c2ccccc21)Nc1ccccc1[N+](=O)[O-]`, the IC50 in test [1] turned out to be 11.8 µM; in test [2], 12.6 µM; in test [3], 13.2 µM.

On to `O=C(Cn1c2ccccc2c(=O)c2ccccc21)Nc1ccc(Cl)cc1`, for which the IC50 was 34.9 µM in test [1], 31.2 µM in test [2] and 32.3 µM in test [3].

Take `O=C(Cn1c2ccccc2c(=O)c2ccccc21)Nc1cccc(Cl)c1`: the IC50 came out at 33.3 µM in test [1], 30.1 µM in test [2] and 29.1 µM in test [3].

In the case of `O=C(Cn1c2ccccc2c(=O)c2ccccc21)Nc1ccc(Br)cc1`, the figures for the IC50 in test [1], in test [2] and in test [3] were 35.1 µM, 33 µM and 32.2 µM, respectively.

For the molecule `O=C(Cn1c2ccccc2c(=O)c2ccccc21)Nc1ccc(C(=O)O)cc1`, the IC50 in test [1] is 8.8 µM; in test [2] it was 7.12 µM; in test [3] it was 10.7 µM.

As to `O=C(Cn1c2ccccc2c(=O)c2ccccc21)Nc1ccccc1`, the IC50 in test [1] stood at 41.4 µM; in test [2], 39.7 µM; in test [3], 43.8 µM.

As to `O=C(Cn1c2ccccc2c(=O)c2ccccc21)Nc1ccc(F)cc1`, the values for the IC50 in test [1], in test [2] and in test [3] were 24.5 µM, 27.5 µM and 26.6 µM, respectively.

Turning to `O=C(Cn1c2ccccc2c(=O)c2ccccc21)Nc1ccccc1F`, the IC50 came out at 23.3 µM in test [1], 29.2 µM in test [2] and 25.4 µM in test [3].
